# Results: ChEMBL document CHEMBL3259534, “Diterpenoids from Croton laui and their cytotoxic and antimicrobial activities” (J Nat Prod, 2014)
# Tests used:
# [1] = test system: Kocuria rhizophila; test: Antimicrobial activity against Micrococcus luteus ATCC 9341 by microdilution method; type: functional
# Outline: (§1)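 In vitro antibacterial test by microdilution. Strains were drawn from a panel of Gram-positive and Gram-negative bacteria. Ofloxacin was run as the positive control. The read-out is MIC.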
# [2] = test system: Escherichia coli; test: Antimicrobial activity against Escherichia coli ATCC 25922 by microdilution method; type: functional; outline: as §1
# [3] = test system: Pseudomonas aeruginosa; test: Antimicrobial activity against Pseudomonas aeruginosa ATCC 14502 by microdilution method; type: functional; outline: as §1
# [4] = test system: Shigella flexneri; test: Antimicrobial activity against Shigella flexneri ATCC 12022 by microdilution method; type: functional; outline: as §1
# [5] = test system: P388; test: Cytotoxicity against mouse P388 cells after 72 hrs by MTT assay; type: functional, cell-based; details: P388, 72 h
# Outline: (§2)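 MTT viability assay on HL-60 human premyelocytic leukemia cells and P-388 murine leukemia cells. Adriamycin was included as the positive control.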
# [6] = test system: Staphylococcus aureus; test: Antimicrobial activity against Staphylococcus aureus ATCC 25923 by microdilution method; type: functional; outline: as §1
# [7] = test system: HL-60; test: Cytotoxicity against human HL60 cells after 72 hrs by MTT assay; type: functional, cell-based; details: HL-60, 72 h; outline: as §2
# [8] = test system: Nannizzia gypsea; test: Antimicrobial activity against Microsporum gypseum ATCC 14683 by agar dilution method; type: functional
# Outline: (§3)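 In vitro antifungal test by agar dilution against a panel of yeasts and dermatophytes. Amphotericin B served as the positive control. Activity is reported as MIC.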
# [9] = test system: Staphylococcus epidermidis; test: Antimicrobial activity against Staphylococcus epidermidis ATCC 12228 by microdilution method; type: functional; outline: as §1
# [10] = test system: Candida albicans; test: Antimicrobial activity against Candida albicans ATCC 1600 by agar dilution method; type: functional; outline: as §3
# [11] = test system: Saccharomyces; test: Antimicrobial activity against Saccharomyces sake ATCC 26421 by agar dilution method; type: functional; outline: as §3
# [12] = test system: Trichophyton rubrum; test: Antimicrobial activity against Trichophyton rubrum ATCC 10218 by agar dilution method; type: functional; outline: as §3
# [13] = test system: Bacillus subtilis; test: Antimicrobial activity against Bacillus subtilis CMCC 63501 by microdilution method; type: functional
SMILES,MIC [1],MIC [2],MIC [3],MIC [4],IC50 [5],MIC [6],IC50 [7],MIC [8],MIC [9],MIC [10],MIC [11],MIC [12],MIC [13]
C=C1CC[C@]23C(C(=O)OC)=CCC[C@H]2[C@]12C[C@H](c1ccoc1)O[C@H]2O[C@@H]3O (relative stereo),> 150 µM,> 150 µM,> 150 µM,> 150 µM,≥ 10 µM,> 150 µM,≥ 10 µM,> 150 µM,> 150 µM,> 150 µM,> 150 µM,> 150 µM,> 150 µM
CC1=CCC[C@@H]2[C@@](C)(CCC3=CCOC3)[C@H](C)CC[C@@]12C (relative stereo),43.4 µM,,,,≥ 10 µM,43.4 µM,≥ 10 µM,,43.4 µM,,,,43.4 µM
C=C1[C@H](O)CC[C@@H]2[C@@]3(C)C[C@@H](c4ccoc4)OC(=O)[C@@H]3CC[C@@]12C (relative stereo),> 150 µM,> 150 µM,> 150 µM,> 150 µM,≥ 10 µM,> 150 µM,≥ 10 µM,> 150 µM,> 150 µM,> 150 µM,> 150 µM,> 150 µM,> 150 µM
COC(=O)C1=CCC[C@@H]2[C@]13CC[C@H](C)[C@@]21C[C@H](c2ccoc2)O[C@H]1O[C@@H]3O,> 150 µM,> 150 µM,> 150 µM,> 150 µM,≥ 10 µM,> 150 µM,≥ 10 µM,> 150 µM,> 150 µM,> 150 µM,> 150 µM,> 150 µM,> 150 µM
COC(=O)C1=CCC[C@@H]2[C@]13CC[C@H](C)[C@@]21C[C@H](c2ccoc2)O[C@H]1O[C@H]3O,> 150 µM,> 150 µM,> 150 µM,> 150 µM,≥ 10 µM,> 150 µM,≥ 10 µM,> 150 µM,> 150 µM,> 150 µM,> 150 µM,> 150 µM,> 150 µM
C=C1C[C@H](OC(C)=O)[C@]23C(C(=O)OC)=CCC[C@H]2[C@]12C[C@H](c1ccoc1)O[C@H]2O[C@@H]3O,> 150 µM,> 150 µM,> 150 µM,> 150 µM,≥ 10 µM,> 150 µM,≥ 10 µM,> 150 µM,> 150 µM,> 150 µM,> 150 µM,> 150 µM,> 150 µM
C/C(=C\CO)[C@@H]1C[C@@H]2[C@@]3(C)CCCC(C)(C)[C@@H]3C[C@H](O)[C@@]2(C)O1,> 150 µM,> 150 µM,> 150 µM,> 150 µM,≥ 10 µM,> 150 µM,≥ 10 µM,> 150 µM,> 150 µM,> 150 µM,> 150 µM,> 150 µM,> 150 µM
C[C@@H]1CC[C@]2(C)[C@H](CC[C@@H](O)[C@]2(C)O)[C@@]1(C)CCc1ccoc1,> 150 µM,> 150 µM,> 150 µM,> 150 µM,≥ 10 µM,> 150 µM,≥ 10 µM,> 150 µM,> 150 µM,> 150 µM,> 150 µM,> 150 µM,> 150 µM
C=C1C[C@@H]2OC(=O)C3=CCC[C@H]4[C@]15C[C@H](c1ccoc1)O[C@H]5OC(=O)[C@]324 (relative stereo),> 150 µM,> 150 µM,> 150 µM,> 150 µM,7.45 µM,> 150 µM,9.42 µM,> 150 µM,> 150 µM,> 150 µM,> 150 µM,> 150 µM,> 150 µM
C=C1CC[C@]23C(C(=O)OC)=CCC[C@H]2[C@]12C[C@H](c1ccoc1)O[C@H]2O[C@H]3O (relative stereo),> 150 µM,> 150 µM,> 150 µM,> 150 µM,≥ 10 µM,> 150 µM,≥ 10 µM,> 150 µM,> 150 µM,> 150 µM,> 150 µM,> 150 µM,> 150 µM
C=C1C[C@H](OC(C)=O)[C@]23C(C(=O)OC)=CCC[C@H]2[C@]12C[C@H](c1ccoc1)O[C@H]2O[C@H]3O,> 150 µM,> 150 µM,> 150 µM,> 150 µM,≥ 10 µM,> 150 µM,≥ 10 µM,> 150 µM,> 150 µM,> 150 µM,> 150 µM,> 150 µM,> 150 µM
C[C@@H]1CC[C@]2(C)[C@H](CC[C@@H](O)[C@]2(C)O)[C@@]1(C)C[C@H](O)c1ccoc1,> 150 µM,> 150 µM,> 150 µM,> 150 µM,≥ 10 µM,> 150 µM,≥ 10 µM,> 150 µM,> 150 µM,> 150 µM,> 150 µM,> 150 µM,> 150 µM
C=C1CC[C@H]2[C@](C)(CO)[C@H](O)CC[C@]2(C)[C@H]1C/C=C(\C)C=O,> 150 µM,> 150 µM,> 150 µM,> 150 µM,≥ 10 µM,> 150 µM,≥ 10 µM,> 150 µM,> 150 µM,> 150 µM,> 150 µM,> 150 µM,> 150 µM
C[C@@H]1C(=O)CC[C@H]2[C@@]1(C)CC[C@H]1C(=O)O[C@H](c3ccoc3)C[C@]21C (relative stereo),> 150 µM,> 150 µM,> 150 µM,> 150 µM,≥ 10 µM,> 150 µM,≥ 10 µM,> 150 µM,> 150 µM,> 150 µM,> 150 µM,> 150 µM,> 150 µM
